From ChEMBL document CHEMBL5543129, “Peptide Inhibitor Targeting the Extraterminal Domain in BRD4 Potently Suppresses Breast Cancer Both In Vitro and In Vivo” (J Med Chem, 2024)
Activity calls are given as the source filed them. No cut-off for these calls is given here. Square brackets hold non-standard residues; d marks the D form. Peptide text beside a SMILES is read from it. Hyp = O=C(O)[C@@H]1C[C@@H](O)CN1; Ahx = NCCCCCC(=O)O

Assays:
[1] = test system: MCF7; assay: Inhibition of His-tagged BRD4 ET domain to Flag-tagged JMJD6 (unknown origin) protein-protein interaction in human MCF7 cells assessed as fold decrease in Flag-tagged JMJD6 level at 10 uM incubated for 12 hrs by immunoblotting assay (reference value: […]); assay type: cell-based
[2] = test system: MCF7; assay: Antitumor activity against human MCF7 cells xenografted in BALB/c nude mouse assessed as reduction in tumor volume at 12.5 mg/kg, ip administered every 2 days in presence of 12.5 mg/kg JMJD6 inhibitor; assay type: functional, organism-based
Summary of the method: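 Female BALB/c nude mice given 5 × 10^6 cells sc (MCF7 mice with E2 10^-2 M every 2 days), randomised at ~50 mm3. Peptide 12.5 mg/kg ip (saline) every 2 days, plus JQ1 50 mg/kg ip (DMSO/10% HPBCD 1:10) every 2 days or iJMJD6 12.5 mg/kg ip (DMSO/PBS 1:20). Caliper volume every 2 days; tumours weighed at the end.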

[3] = test system: MCF7; assay: Inhibition of cell migration in human MCF7 cells at 10 uM incubated for 24 hrs in presence of fulvestrant by inverted microscopic analysis; assay type: functional, cell-based
Summary of the method: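 Cells are seeded at 5 × 10^5/well and scratched at 80–90% confluence. They are kept in serum-free medium with peptide (10 μM); partner agents are JQ1 5 μM, iJMJD6 10 μM, or ICI 2.5 μM. Wound area is imaged by inverted microscope at 0 and 12 or 24 h. Wound closure % = (A0−A1)/A0 × 100. Three biological repeats.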

[4] = Downregulation of CCND1 protein expression in BALB/c mouse tumor xenografted with human MDA-MB-231 cells assessed as fold change in remaining CCND1 level at 25 mg/kg, ip administered every 2 days by immunoblotting analysis; assay type: functional
Summary of the method: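 Tumours taken from xenograft mice dosed with peptide at 25 mg/kg ip every 2 days. […] Three repeats.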

[5] = molecular target: T1, von Hippel-Lindau disease tumor suppressor/Bromodomain-containing protein 4 (Homo sapiens) (UniProt O60885+P40337); assay: PROTAC activity at VHL/BDR4 ET domain in human MCF7 cells assessed as degradation by measuring fold change in remaining BRD4 level at 5 uM incubated for 24 hrs by immunoblotting analysis (reference value: […]); assay type: cell-based
[6] = molecular target: T1, von Hippel-Lindau disease tumor suppressor/Bromodomain-containing protein 4 (Homo sapiens); assay: PROTAC activity at VHL/BDR4 ET domain in human MCF7 cells assessed as degradation by measuring fold change in remaining BRD4 level at 10 uM incubated for 24 hrs by immunoblotting analysis (reference value: […]); assay type: cell-based
[7] = molecular target: T2, von Hippel-Lindau disease tumor suppressor/Bifunctional arginine demethylase and lysyl-hydroxylase JMJD6 (Homo sapiens) (UniProt P40337+Q6NYC1); assay: Protac activity at VHL/JMJD6 in human MCF7 cells assessed as degradation by measuring fold change in remaining JMJD6 level at 5 uM incubated for 24 hrs by immunoblotting analysis (reference value: […]); assay type: cell-based
[8] = molecular target: T2, von Hippel-Lindau disease tumor suppressor/Bifunctional arginine demethylase and lysyl-hydroxylase JMJD6 (Homo sapiens); assay: Protac activity at VHL/JMJD6 in human MCF7 cells assessed as degradation by measuring fold change in remaining JMJD6 level at 10 uM incubated for 24 hrs by immunoblotting analysis (reference value: […]); assay type: cell-based
[9] = molecular target: T1, von Hippel-Lindau disease tumor suppressor/Bromodomain-containing protein 4 (Homo sapiens); assay: PROTAC activity at VHL/BDR4 ET domain in human MCF7 cells assessed as degradation by measuring fold change in remaining BRD4 level at 10 uM incubated for 6 hrs by immunoblotting analysis (reference value: […]); assay type: cell-based
[10] = molecular target: T1, von Hippel-Lindau disease tumor suppressor/Bromodomain-containing protein 4 (Homo sapiens); assay: PROTAC activity at VHL/BDR4 ET domain in human MCF7 cells assessed as degradation by measuring fold change in remaining BRD4 level at 10 uM incubated for 12 hrs by immunoblotting analysis (reference value: […]); assay type: cell-based
[11] = molecular target: T2, von Hippel-Lindau disease tumor suppressor/Bifunctional arginine demethylase and lysyl-hydroxylase JMJD6 (Homo sapiens); assay: Protac activity at VHL/JMJD6 in human MCF7 cells assessed as degradation by measuring fold change in remaining JMJD6 level at 10 uM incubated for 12 hrs by immunoblotting analysis (reference value: […]); assay type: cell-based
[12] = molecular target: T1, von Hippel-Lindau disease tumor suppressor/Bromodomain-containing protein 4 (Homo sapiens); assay: PROTAC activity at VHL/BDR4 ET domain in human MCF7 cells assessed as degradation by measuring fold change in remaining BRD4 level at 10 uM incubated for 24 hrs in presence of TAT by immunoblotting analysis relative to TAT/TAT-PROTAC; assay type: cell-based
Summary of the method: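 MCF7 cells are treated with PROTAC peptide (dose series, or 10 μM over a time course, or 10 μM with or without MG132 10 μM) for up to 24 h. Comparators are TAT, TAT-PiET, or TAT-PROTAC at 10 μM. BRD4 is measured by immunoblot, normalised to β-actin; three repeats.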

[13] = molecular target: T2, von Hippel-Lindau disease tumor suppressor/Bifunctional arginine demethylase and lysyl-hydroxylase JMJD6 (Homo sapiens); assay: PROTAC activity at VHL/JMJD6 in human MCF7 cells assessed as degradation by measuring fold change in remaining JMJD6 level at 10 uM incubated for 24 hrs in presence of TAT by immunoblotting analysis relative to TAT/TAT-PROTAC; assay type: cell-based
Summary of the method: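 MCF7 cells were left untreated or given TAT, TAT-PROTAC, TAT-PiET or the PROTAC peptide (each 10 μM) for 24 h. Lysates were immunoblotted with β-actin for loading. Three repeats, quantified in the Supporting Table.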

[14] = molecular target: T1, von Hippel-Lindau disease tumor suppressor/Bromodomain-containing protein 4 (Homo sapiens); assay: PROTAC activity at VHL/His-tagged BDR4 ET domain (601 to 683 residues) (unknown origin) transfected in MCF7 cells assessed as degradation by measuring fold change in remaining BRD4 level at 10 uM incubated for 12 hrs by immunoblotting analysis (reference value: […]); assay type: cell-based
[15] = molecular target: T1, von Hippel-Lindau disease tumor suppressor/Bromodomain-containing protein 4 (Homo sapiens); assay: PROTAC activity at VHL/His-tagged BDR4 ET domain (1 to 470 residues) (unknown origin) transfected in MCF7 cells assessed as degradation by measuring fold change in remaining BRD4 level at 20 uM incubated for 24 hrs by immunoblotting analysis (reference value: […]); assay type: cell-based
[16] = molecular target: T1, von Hippel-Lindau disease tumor suppressor/Bromodomain-containing protein 4 (Homo sapiens); assay: PROTAC activity at VHL/His-tagged BDR4 ET domain (1 to 470 residues) (unknown origin) transfected in MCF7 cells assessed as degradation by measuring fold change in remaining BRD4 level at 10 uM incubated for 12 hrs by immunoblotting analysis (reference value: […]); assay type: cell-based
[17] = molecular target: T1, von Hippel-Lindau disease tumor suppressor/Bromodomain-containing protein 4 (Homo sapiens); assay: PROTAC activity at VHL/His-tagged BDR4 […] (unknown origin) transfected in MCF7 cells assessed as degradation by measuring fold change in remaining BRD4 level at 5 uM incubated for 24 hrs by immunoblotting analysis (reference value: […]); assay type: cell-based
[18] = molecular target: T1, von Hippel-Lindau disease tumor suppressor/Bromodomain-containing protein 4 (Homo sapiens); assay: PROTAC activity at VHL/His-tagged BDR4 […] (unknown origin) transfected in MCF7 cells assessed as degradation by measuring fold change in remaining BRD4 level at 10 uM incubated for 24 hrs by immunoblotting analysis (reference value: […]); assay type: cell-based
[19] = molecular target: T1, von Hippel-Lindau disease tumor suppressor/Bromodomain-containing protein 4 (Homo sapiens); assay: PROTAC activity at VHL/His-tagged BDR4 […] (unknown origin) transfected in MCF7 cells assessed as degradation by measuring fold change in remaining BRD4 level at 20 uM incubated for 24 hrs by immunoblotting analysis (reference value: […]); assay type: cell-based
[20] = molecular target: T1, von Hippel-Lindau disease tumor suppressor/Bromodomain-containing protein 4 (Homo sapiens); assay: PROTAC activity at VHL/His-tagged BDR4 ET domain (1047 to 1362 residues) (unknown origin) transfected in MCF7 cells assessed as degradation by measuring fold change in remaining BRD4 level at 20 uM incubated for 24 hrs by immunoblotting analysis (reference value: […]); assay type: cell-based

In the case of H-YGRKKRRQRRRRNQKFKCGE-OH, the fold change (FC) [1] was 0.93, the Activity [2] was “Active” and the inhibition [3] was “Active”. The “fold change (FC)” value [4] was 0.28.
`CC[C@H](C)[C@H](NC(=O)[C@H](Cc1ccc(O)cc1)NC(=O)[C@@H]1C[C@@H](O)CN1C(=O)[C@H](C)NC(=O)[C@@H](NC(=O)CCCCCNC(=O)[C@H](CCC(=O)O)NC(=O)CNC(=O)[C@H](CS)NC(=O)[C@H](CCCCN)NC(=O)[C@H](Cc1ccccc1)NC(=O)[C@H](CCCCN)NC(=O)[C@H](CCC(N)=O)NC(=O)[C@H](CC(N)=O)NC(=O)[C@H](CCCNC(=N)N)NC(=O)[C@H](CCCNC(=N)N)NC(=O)[C@H](CCCNC(=N)N)NC(=O)[C@H](CCCNC(=N)N)NC(=O)[C@H](CCC(N)=O)NC(=O)[C@H](CCCNC(=N)N)NC(=O)[C@H](CCCNC(=N)N)NC(=O)[C@H](CCCCN)NC(=O)[C@H](CCCCN)NC(=O)[C@H](CCCNC(=N)N)NC(=O)CNC(=O)[C@@H](N)Cc1ccc(O)cc1)[C@@H](C)CC)C(=O)O` (H-YGRKKRRQRRRRNQKFKCGE[Ahx]IA[Hyp]YI-OH) gave a fold change (FC) [5] of 0.35, a fold change (FC) [6] of 0.26 and a fold change (FC) [7] of 0.77. For the same compound, the fold change (FC) [8] was 0.59, the fold change (FC) [9] was 0.72 and the fold change (FC) [10] was 0.55. The fold change (FC) [11] was 0.85, the fold change (FC) [12] was 0.63 and the fold change (FC) [13] was 0.61. For the same compound, the fold change (FC) [14] was 0.78, the fold change (FC) [15] was 1.06 and the fold change (FC) [16] was 1.11. The fold change (FC) [17] was 1.01, the fold change (FC) [18] was 0.91 and the fold change (FC) [19] was 1.4. The fold change (FC) [20] was 1.05, the Activity [2] was “Active” and the inhibition [3] was “Active”. The “fold change (FC)” value [4] was 0.08.
